Results from ChEMBL document CHEMBL4480389, “Chemoenzymatically synthesized ganglioside GM3 analogues with inhibitory effects on tumor cell growth and migration” (Eur J Med Chem, 2019).
Active and inactive are the calls of the source. The rule behind the calls is not given here.

Key:
[1] = system: HCCLM3; assay: Antimigratory activity against human HCCLM3 cells at 50 uM after 48 hrs by wound healing assay; assay type: functional, cell-based
How it was run: (§1)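 Near-confluent monolayers (1.5×10^5 cells per well, RPMI-1640 with 10% FBS) were scratched with a pipette tip and washed twice with serum-free medium. They were then exposed for 48 h to analogue in fresh FBS-containing medium, with DMSO medium as control. Wounds were photographed, and migration was expressed as % of 0 h (wound width at endpoint/width at 0 h). Done in triplicate.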

[2] = system: B16; assay: Antimigratory activity against mouse B16 cells at 6.25 to 12.5 uM after 48 hrs by wound healing assay; assay type: functional, cell-based; how it was run: as §1
[3] = system: HCT-116; assay: Antiproliferative activity against human HCT116 cells after 48 hrs by MTT assay; assay type: functional, cell-based; conditions: HCT-116, 48 h
How it was run: (§2)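 Cells were seeded at 8×10^3 per well in RPMI-1640 with 10% heat-inactivated FBS. They were treated for 48 h at 37 °C, 5% CO2 with 20, 200, 400 or 1000 μM analogue, or DMSO vehicle. MTT (5 mg/mL solution) was added for 4 h, and absorbance was read at 570 nm. Viability was taken relative to vehicle control, as means ± SD of three independent experiments.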

[4] = system: K562; assay: Antiproliferative activity against human K562 cells after 48 hrs by MTT assay; assay type: functional, cell-based; conditions: K562, 48 h; how it was run: as §2
[5] = system: B16-F10; assay: Antimigratory activity against mouse B16F10 cells at 6.25 to 12.5 uM after 12 hrs by wound healing assay

With `CCCCCCCCCCCCC/C=C/[C@@H](O)[C@H](CO[C@H]1O[C@H](CO[C@]2(C(=O)O)C[C@H](O)[C@@H](NC(C)=O)[C@H]([C@H](O)[C@H](O)CO)O2)[C@@H](O)[C@H](O)[C@@H]1O)NC(=O)CCCCCCCCCCCCCCCCC` the Activity [1] was “inactive”, the Activity [2] was “Active” and the IC50 [3] was 64.2 µM. The IC50 [4] was 160 µM and the Activity [5] was “Active”.

For `CCCCCCCCCCCCC/C=C/[C@@H](O)[C@@H](N)CO[C@@H]1O[C@H](CO[C@]2(C(=O)O)C[C@H](O)[C@@H](NC(C)=O)[C@H]([C@H](O)[C@H](O)CO)O2)[C@H](O)[C@H](O)[C@H]1O`, the Activity [1] was “Active”, the Activity [2] was “Active” and the IC50 [3] was 130 µM. The IC50 [4] was 206 µM and the Activity [5] was “Active”.

In the case of `CCCCCCCCCCCCC/C=C/[C@@H](O)[C@@H](N)CO[C@H]1O[C@H](CO[C@]2(C(=O)O)C[C@H](O)[C@@H](NC(C)=O)[C@H]([C@H](O)[C@H](O)CO)O2)[C@@H](O)[C@H](O)[C@@H]1O`, the Activity [1] is reported as “Active”, the Activity [2] is reported as “Active” and the IC50 [3] is reported as 182 µM. For the same compound, the IC50 [4] was 148 µM and the Activity [5] was “Active”.

In the case of `CCCCCCCCCCCCC/C=C/[C@@H](O)[C@H](CO[C@@H]1O[C@H](CO[C@]2(C(=O)O)C[C@H](O)[C@@H](NC(C)=O)[C@H]([C@H](O)[C@H](O)CO)O2)[C@H](O)[C@H](O)[C@H]1O)NC(=O)CCCCCCCCCCCCCCCCC`, the Activity [1] is reported as “inactive”, the Activity [2] is reported as “Active” and the IC50 [3] is reported as 86.2 µM. For the same compound, the IC50 [4] was 396 µM and the Activity [5] was “Active”.
